ChEMBL document CHEMBL3421533, “The Discovery of Orally Bioavailable Tyrosine Threonine Kinase (TTK) Inhibitors: 3-(4-(heterocyclyl)phenyl)-1H-indazole-5-carboxamides as Anticancer Agents” (J Med Chem, 2015)

Tests used:
[1] = Cmax in athymic CD1 nude mouse at 10 mg/kg, po by LC-MS/MS analysis; assay type: ADME, organism-based; design: dose 10 mg/kg, route oral; conditions: athymic CD1 nude, in vivo
[2] = Cytotoxicity against human HCT116 cells after 5 days by sulforhodamine B assay; assay type: functional, HCT-116
Method in brief: (§1)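 Cancer lines were seeded at 800–6000 cells per well according to growth rate, 24 h before compound overlay. After culture, cells were fixed in situ and stained with sulforhodamine B. GI50 values were derived by curve fitting.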

MDA-MB-468 = experiment: Cytotoxicity against human MDA-MB-468 cells after 5 days by sulforhodamine B assay; assay type: functional; method in brief: as §1
[3] = target: Aurora kinase B/Inner centromere protein (Homo sapiens, UniProt Q96GD4); experiment: Inhibition of AURKB/INCENP (unknown origin) preincubated for 15 mins prior to ATP addition by FRET-based homogenous assay; assay type: protein-complex assay
Aurora kinase B/Inner centromere protein, sequence (Q96GD4 whole entry): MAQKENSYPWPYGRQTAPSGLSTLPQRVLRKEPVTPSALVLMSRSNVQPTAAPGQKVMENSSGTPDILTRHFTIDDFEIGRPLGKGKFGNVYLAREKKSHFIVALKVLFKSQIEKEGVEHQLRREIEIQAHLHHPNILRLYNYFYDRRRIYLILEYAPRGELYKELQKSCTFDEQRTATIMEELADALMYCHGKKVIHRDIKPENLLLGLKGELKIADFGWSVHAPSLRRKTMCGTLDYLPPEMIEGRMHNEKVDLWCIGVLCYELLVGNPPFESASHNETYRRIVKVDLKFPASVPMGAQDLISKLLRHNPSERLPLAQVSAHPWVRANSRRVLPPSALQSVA
Aurora kinase B/Inner centromere protein, sequence (Q9NQS7 whole entry, further chain): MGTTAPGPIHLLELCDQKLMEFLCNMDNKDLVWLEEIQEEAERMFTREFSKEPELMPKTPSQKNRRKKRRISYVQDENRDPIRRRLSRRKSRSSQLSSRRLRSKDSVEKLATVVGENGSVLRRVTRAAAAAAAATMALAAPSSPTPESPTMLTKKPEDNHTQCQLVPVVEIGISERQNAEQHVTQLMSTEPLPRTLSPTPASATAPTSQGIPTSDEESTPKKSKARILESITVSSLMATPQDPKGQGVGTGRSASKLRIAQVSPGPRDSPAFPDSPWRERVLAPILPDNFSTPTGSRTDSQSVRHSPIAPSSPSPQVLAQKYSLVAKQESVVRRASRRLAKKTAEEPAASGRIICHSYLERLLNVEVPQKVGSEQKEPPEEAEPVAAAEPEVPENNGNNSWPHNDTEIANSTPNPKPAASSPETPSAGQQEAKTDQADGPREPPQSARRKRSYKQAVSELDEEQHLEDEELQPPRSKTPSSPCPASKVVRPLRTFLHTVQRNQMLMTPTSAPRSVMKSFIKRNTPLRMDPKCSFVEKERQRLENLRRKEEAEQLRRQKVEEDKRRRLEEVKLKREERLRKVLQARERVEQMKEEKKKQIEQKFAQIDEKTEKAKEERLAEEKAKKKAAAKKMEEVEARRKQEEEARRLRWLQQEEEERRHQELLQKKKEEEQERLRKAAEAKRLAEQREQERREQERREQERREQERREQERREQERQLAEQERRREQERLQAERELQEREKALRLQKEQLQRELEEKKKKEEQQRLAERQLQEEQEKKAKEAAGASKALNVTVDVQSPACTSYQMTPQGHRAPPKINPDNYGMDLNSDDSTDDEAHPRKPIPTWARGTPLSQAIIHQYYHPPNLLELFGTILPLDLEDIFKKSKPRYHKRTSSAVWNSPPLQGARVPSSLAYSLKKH
Method in brief: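 The enzyme was AURKB/INCENP in a FRET-based homogeneous assay run to kit specifications, with ATP at 128 μM. […] Each IC50 came from a single determination, reported with its standard fitting error.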

[4] = target: T1, Dual specificity protein kinase TTK (Homo sapiens, UniProt P33981); experiment: Inhibition of amino terminal GST-fused full length human TTK using His6-SUMO-TTK-N as substrate preincubated for 15 mins prior to ATP addition by indirect ELISA detection system
T1 sequence (P33981 whole entry): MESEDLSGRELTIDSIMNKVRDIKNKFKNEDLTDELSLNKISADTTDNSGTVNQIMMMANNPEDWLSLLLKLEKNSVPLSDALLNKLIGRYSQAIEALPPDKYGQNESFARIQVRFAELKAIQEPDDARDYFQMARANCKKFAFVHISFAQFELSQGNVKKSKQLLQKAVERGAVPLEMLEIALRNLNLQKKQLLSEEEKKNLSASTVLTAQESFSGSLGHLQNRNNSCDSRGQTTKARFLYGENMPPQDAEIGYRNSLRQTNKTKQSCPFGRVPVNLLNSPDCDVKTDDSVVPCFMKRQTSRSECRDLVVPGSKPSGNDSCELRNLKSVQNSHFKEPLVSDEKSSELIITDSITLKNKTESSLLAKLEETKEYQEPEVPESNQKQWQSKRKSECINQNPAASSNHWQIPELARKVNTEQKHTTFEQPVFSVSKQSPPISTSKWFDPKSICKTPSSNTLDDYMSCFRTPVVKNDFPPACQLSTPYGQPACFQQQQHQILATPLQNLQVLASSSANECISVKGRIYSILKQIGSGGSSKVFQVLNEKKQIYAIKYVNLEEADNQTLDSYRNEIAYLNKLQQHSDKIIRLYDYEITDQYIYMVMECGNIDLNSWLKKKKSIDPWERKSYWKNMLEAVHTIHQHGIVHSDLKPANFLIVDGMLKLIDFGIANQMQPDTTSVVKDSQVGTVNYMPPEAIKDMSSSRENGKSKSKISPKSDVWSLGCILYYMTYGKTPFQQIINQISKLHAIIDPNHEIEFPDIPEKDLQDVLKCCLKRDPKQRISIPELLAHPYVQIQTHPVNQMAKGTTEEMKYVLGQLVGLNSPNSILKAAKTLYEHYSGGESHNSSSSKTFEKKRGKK

[5] = AUC in athymic CD1 nude mouse at 10 mg/kg, po by LC-MS/MS analysis; assay type: ADME, organism-based; design: dose 10 mg/kg, route oral; conditions: plasma
[6] = Oral bioavailability in Sprague-Dawley rat at 5 mg/kg by LC-MS/MS analysis; assay type: ADME, organism-based; conditions: in vivo
Cytochrome P450 3A4 = Cytochrome P450 3A4 (Homo sapiens, UniProt P08684); experiment: Inhibition of human CYP3A4 using BFC as substrate preincubated for 10 mins followed by enzyme/substrate addition measured after 30 mins by fluorescence assay; assay type: ADME
Cytochrome P450 3A4, sequence (P08684 whole entry): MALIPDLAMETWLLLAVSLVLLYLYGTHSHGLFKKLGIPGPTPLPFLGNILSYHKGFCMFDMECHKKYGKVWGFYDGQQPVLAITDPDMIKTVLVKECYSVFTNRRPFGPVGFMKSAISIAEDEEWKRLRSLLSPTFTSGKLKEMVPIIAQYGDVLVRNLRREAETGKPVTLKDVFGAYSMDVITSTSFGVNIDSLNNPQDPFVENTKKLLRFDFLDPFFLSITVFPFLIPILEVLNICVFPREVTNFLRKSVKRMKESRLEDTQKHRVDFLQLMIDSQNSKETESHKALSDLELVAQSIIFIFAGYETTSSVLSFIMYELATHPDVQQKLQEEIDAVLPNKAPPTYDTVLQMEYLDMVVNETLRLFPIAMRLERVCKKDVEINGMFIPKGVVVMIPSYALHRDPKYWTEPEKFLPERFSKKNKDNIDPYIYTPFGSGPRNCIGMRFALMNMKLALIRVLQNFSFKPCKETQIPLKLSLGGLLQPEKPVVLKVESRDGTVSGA

[7] = (§2) Half life in rat liver microsomes at 1 uM by LC-MS analysis; assay type: ADME; conditions: liver microsomes
[8] = Half life in Sprague-Dawley rat at 1 mg/kg, iv by LC-MS/MS analysis; assay type: ADME, organism-based; design: dose 1 mg/kg, route intravenous; conditions: in vivo
[9] = Half life in mouse liver microsomes at 1 uM by LC-MS analysis; assay type: ADME; conditions: liver microsomes
[10] = AUCinfinity in Sprague-Dawley rat at 1 mg/kg, iv by LC-MS/MS analysis; assay type: ADME, organism-based; design: time infinity, dose 1 mg/kg, route intravenous; conditions: plasma
[11] = Clearance in Sprague-Dawley rat at 1 mg/kg, iv by LC-MS/MS analysis; assay type: ADME, organism-based; design: dose 1 mg/kg, route intravenous; conditions: in vivo
[12] = Cytotoxicity against human OVCAR3 cells after 5 days by sulforhodamine B assay; assay type: functional, OVCAR-3
[13] = AUCinfinity in Sprague-Dawley rat at 5 mg/kg, po by LC-MS/MS analysis; assay type: ADME, organism-based; design: time infinity, dose 5 mg/kg, route oral; conditions: plasma
[14] = AUCinfinity in athymic CD1 nude mouse at 10 mg/kg, po by LC-MS/MS analysis; assay type: ADME, organism-based, Plasma; design: time infinity, dose 10 mg/kg, route oral; conditions: athymic CD1 nude, plasma
Homo sapiens = species: Homo sapiens; experiment: Selectivity ratio of IC50 for AURKB/INCENP (unknown origin) to IC50 for amino terminal GST-fused full length human TTK
Aurora kinase A = target: T2, Aurora kinase A (Homo sapiens, UniProt O14965); experiment: Inhibition of recombinant AURKA (unknown origin) preincubated for 15 mins prior to ATP addition by FRET-based homogenous assay
T2 sequence (O14965 whole entry): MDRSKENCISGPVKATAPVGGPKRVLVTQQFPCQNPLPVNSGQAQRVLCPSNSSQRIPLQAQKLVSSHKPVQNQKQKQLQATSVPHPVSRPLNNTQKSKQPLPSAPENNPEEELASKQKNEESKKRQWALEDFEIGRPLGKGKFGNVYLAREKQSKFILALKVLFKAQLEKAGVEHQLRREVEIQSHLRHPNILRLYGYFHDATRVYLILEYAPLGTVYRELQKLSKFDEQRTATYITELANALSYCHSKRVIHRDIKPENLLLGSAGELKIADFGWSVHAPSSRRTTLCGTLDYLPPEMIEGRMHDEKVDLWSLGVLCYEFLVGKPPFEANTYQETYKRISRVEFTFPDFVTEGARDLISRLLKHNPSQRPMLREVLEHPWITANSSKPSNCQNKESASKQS

[15] = target: Vascular endothelial growth factor receptor 2 (Homo sapiens, UniProt P35968); experiment: Inhibition of recombinant KDR (unknown origin) preincubated for 15 mins prior to ATP addition by FRET-based homogenous assay
Vascular endothelial growth factor receptor 2, sequence (P35968 whole entry): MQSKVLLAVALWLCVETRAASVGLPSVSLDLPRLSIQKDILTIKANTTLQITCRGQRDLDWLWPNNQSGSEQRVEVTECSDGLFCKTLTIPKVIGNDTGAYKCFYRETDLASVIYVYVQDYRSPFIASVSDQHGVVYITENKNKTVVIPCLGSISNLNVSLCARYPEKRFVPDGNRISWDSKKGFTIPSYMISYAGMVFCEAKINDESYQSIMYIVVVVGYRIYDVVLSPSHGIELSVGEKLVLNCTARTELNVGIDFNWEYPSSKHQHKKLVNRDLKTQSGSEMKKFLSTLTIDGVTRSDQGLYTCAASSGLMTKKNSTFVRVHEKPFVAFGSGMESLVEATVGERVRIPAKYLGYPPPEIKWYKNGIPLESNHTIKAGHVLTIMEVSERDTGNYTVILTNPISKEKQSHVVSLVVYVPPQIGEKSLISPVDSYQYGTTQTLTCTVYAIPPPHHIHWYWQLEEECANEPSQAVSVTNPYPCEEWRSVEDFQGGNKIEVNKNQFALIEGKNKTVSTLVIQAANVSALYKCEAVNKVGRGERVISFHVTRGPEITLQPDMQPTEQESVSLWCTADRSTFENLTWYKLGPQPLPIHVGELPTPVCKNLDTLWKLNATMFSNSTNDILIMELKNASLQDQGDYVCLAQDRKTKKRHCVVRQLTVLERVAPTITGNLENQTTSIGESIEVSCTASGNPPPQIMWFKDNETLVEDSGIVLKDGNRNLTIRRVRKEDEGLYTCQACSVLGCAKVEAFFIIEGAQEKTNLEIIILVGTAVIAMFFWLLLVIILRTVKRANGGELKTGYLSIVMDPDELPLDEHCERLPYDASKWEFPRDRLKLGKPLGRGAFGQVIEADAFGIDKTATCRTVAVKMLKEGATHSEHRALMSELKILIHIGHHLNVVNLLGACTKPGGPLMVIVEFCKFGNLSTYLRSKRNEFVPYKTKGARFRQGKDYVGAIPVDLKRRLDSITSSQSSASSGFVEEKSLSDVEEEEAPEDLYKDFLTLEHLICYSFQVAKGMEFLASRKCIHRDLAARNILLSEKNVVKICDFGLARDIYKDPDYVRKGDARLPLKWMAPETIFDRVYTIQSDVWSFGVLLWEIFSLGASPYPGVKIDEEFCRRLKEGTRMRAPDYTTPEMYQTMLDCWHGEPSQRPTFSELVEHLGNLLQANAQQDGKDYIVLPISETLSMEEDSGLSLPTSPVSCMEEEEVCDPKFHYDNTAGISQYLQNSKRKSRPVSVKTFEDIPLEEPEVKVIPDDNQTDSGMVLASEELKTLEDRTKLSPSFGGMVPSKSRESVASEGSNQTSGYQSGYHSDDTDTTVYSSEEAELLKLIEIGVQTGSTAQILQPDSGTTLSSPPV

Liver microsome = experiment: as §2; assay type: ADME; conditions: microsomes, 1 µM
[16] = Homo sapiens, MDA-MB-468, 120 h

| Compound | Cmax [1] [ng/mL] | GI50 ([2]; Homo sapiens, HCT-116, 120 h) [µM] | GI50 (MDA-MB-468; [16]) [µM] | IC50 [3] [µM] | IC50 [4] [µM] | AUC [5] [ng·h/mL] | bioavailability [6] [%] | IC50 (Cytochrome P450 3A4) [µM] | half-life at 1 µM [7] [min] | half-life at 1 µM [9] [min] | other results |
| --- | --- | --- | --- | --- | --- | --- | --- | --- | --- | --- | --- |
| CN1CCN(c2ccc(-c3n[nH]c4ccc(C(=O)NCC5(N6CCOCC6)CCCCC5)cc34)cc2)CC1 | 160 | 0.012 | 0.18 | 0.44 | 0.0076 | 480 | – | – | – | – | – |
| O=C(N[C@H](c1ccccn1)C1CCCC1)c1ccc2[nH]nc(-c3ccc(N4C5CCC4COC5)cc3)c2c1 | – | – | – | 1.4 | – | – | 39 | 0.93 | – | – | – |
| CC(C)CC(NC(=O)c1ccc2[nH]nc(-c3ccc(O[C@H]4C[C@H]5CC[C@@H](C4)N5C=O)cc3)c2c1)c1ccccn1 (mixture of isomers) | 280 | 0.064 | 0.15 | 0.3 | 0.003 | 660 | – | 0.41 | – | – | – |
| O=C(N[C@H](c1ncccn1)C1CCCC1)c1ccc2[nH]nc(-c3ccc(N4[C@H]5CC[C@H]4CC(O)C5)cc3)c2c1 (some centres undefined) | 750 | 0.001 | 0.014 | 0.62 | 0.0011 | – | 21 | – | > 60 | > 60 | half-life [8]: 43.8 min; AUC(0-inf) [10]: 130 ng·h/mL; clearance [11]: 125 mL/min/kg; GI50 ([12]; Homo sapiens, OVCAR-3, 120 h): 0.02 µM; AUC(0-inf) [13]: 140 ng·h/mL; AUC(0-inf) [14]: 970 ng·h/mL |
| O=C(N[C@H](CC1CC1)c1ccccn1)c1ccc2[nH]nc(-c3ccc(N4[C@H]5CC[C@H]4CC(O)C5)cc3)c2c1 (some centres undefined) | 1200 | 0.016 | 0.027 | 1.2 | 0.0015 | – | 19 | 1.3 | > 60 | > 60 | Ratio IC50 (Homo sapiens): > 100; half-life [8]: 22.8 min; AUC(0-inf) [10]: 290 ng·h/mL; clearance [11]: 57 mL/min/kg; AUC(0-inf) [13]: 270 ng·h/mL; AUC(0-inf) [14]: 1900 ng·h/mL |
| CN1CCN(c2ccc(-c3n[nH]c4ccc(NC(=O)C(c5ccsc5)N5CCCC5)cc34)cc2)CC1 (racemic) | 180 | 0.057 | 0.25 | – | 0.0074 | 590 | – | – | – | – | – |
| NS(=O)(=O)c1cccc(-c2n[nH]c3ccc(NC(=O)C(c4ccsc4)N4CCCC4)cc23)c1 (racemic) | 7 | 0.039 | 0.087 | – | – | 25 | – | – | – | – | – |
| O=C(CC1(N2CCOCC2)CCCCC1)Nc1ccc2[nH]nc(-c3ccc(N4CCOCC4)cc3)c2c1 | – | 0.094 | 0.44 | – | 0.012 | – | – | – | 10 | 5.8 | IC50 (Aurora kinase A): 2.1 µM; IC50 [15]: 1.2 µM |
| O=C(Nc1ccc2[nH]nc(-c3ccc(N4CCOCC4)cc3)c2c1)C(c1ccsc1)N1CCCC1 (racemic) | 3500 | 0.027 | 0.16 | – | 0.011 | 7900 | – | – | – | – | – |
| CN1CCC(Oc2ccc(-c3n[nH]c4ccc(NC(=O)C(c5ccsc5)C5CCCC5)cc34)cc2)CC1 (racemic) | – | 0.059 | 0.19 | – | 0.008 | – | – | – | 15 | 29 | IC50 (Aurora kinase A): 2.3 µM |
| O=C(N[C@@H](c1ccccn1)C1CC1)c1ccc2[nH]nc(-c3ccc(N4C5CCC4COC5)cc3)c2c1 | 1500 | 0.021 | 0.13 | 1.2 | 0.002 | – | 75 | 1.4 | > 60 | > 60 | half-life [8]: 24 min; AUC(0-inf) [10]: 240 ng·h/mL; clearance [11]: 71 mL/min/kg; GI50 ([12]; Homo sapiens, OVCAR-3, 120 h): 0.15 µM; AUC(0-inf) [13]: 890 ng·h/mL; AUC(0-inf) [14]: 2100 ng·h/mL |
| O=CN1[C@@H]2CC[C@H]1C[C@@H](Oc1ccc(-c3n[nH]c4ccc(C(=O)NC(c5ccsc5)C5CCC5)cc34)cc1)C2 (mixture of isomers) | 33 | 0.041 | 0.11 | 1.2 | 0.0025 | 30 | – | – | – | – | – |
| CN1CCC(Oc2ccc(-c3n[nH]c4ccc(C(=O)NC(c5ccsc5)C5CCCC5)cc34)cc2)CC1 (racemic) | – | 0.017 | 0.09 | – | 0.0027 | – | – | – | 24 | 21 | IC50 (Aurora kinase A): 2 µM; IC50 [15]: 2.9 µM |
| O=C(NC(c1ccccc1)C1CC1)c1ccc2[nH]nc(-c3ccc(N4CCOCC4)cc3)c2c1 (racemic) | 3900 | 0.086 | 0.33 | 0.19 | 0.017 | 13500 | – | – | – | – | – |
| O=C(NCC1(N2CCOCC2)CCCCC1)c1ccc2[nH]nc(-c3ccc(N4CCOCC4)cc3)c2c1 | – | 0.039 | 0.19 | 0.75 | 0.0077 | – | – | – | 1.5 | 1.7 | IC50 (Aurora kinase A): 2.3 µM; IC50 [15]: 3.8 µM |
| O=C(N[C@H](c1ccccn1)C1CCCC1)c1ccc2[nH]nc(-c3ccc(N4[C@H]5CC[C@H]4CC(O)C5)cc3)c2c1 (stereo in doubt; 76) | 1500 | – | – | > 6.3 | 0.0043 | – | 13 | 0.82 | – | > 60 | GI50 [2]: 0.008 µM; GI50 (MDA-MB-468): 0.02 µM; t1/2 (Liver microsome): > 60 min; half-life [8]: 46.8 min; AUC(0-inf) [10]: 190 ng·h/mL; clearance [11]: 91 mL/min/kg; GI50 [12]: 0.05 µM; AUC(0-inf) [13]: 130 ng·h/mL; AUC(0-inf) [14]: 2600 ng·h/mL |
